Values joined by “and” are separate entries in the source; they are usually repeats but may differ in a detail not shown here. Equal entries are not always repeated.

The subject of series [1] is MIA PaCa-2 pancreatic cancer cells. Nature of the series: MTT cytotoxicity assay in MIA PaCa-2 cells. The settings on record: read-out: IC50 MIA PaCa-2, 72 h, mean ± sd, three independent experiments. The series is classed as cell-based. Summed up:
(§1)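 Cells kept in RPMI 1640 with 10% FBS, under 35 passages, mycoplasma-free. Seeded in 96-well plates and attached overnight. Exposed to test compound or DMSO for 72 h, then 0.3 mg/mL MTT for 3 h at 37 °C. Medium removed, formazan dissolved in DMSO with 15 min shaking, absorbance read at 570 nm. IC50 obtained by curve fitting; mean ± SD from at least three independent experiments.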
(In general: Formazan colour is commonly taken as a measure of viable cells.)

The test system of series [2] is PANC-1 pancreatic cancer cells. Nature of the series: MTT cytotoxicity assay in PANC-1 cells. The note with it: read-out: IC50 PANC-1, 72 h, mean ± sd, three independent experiments. The series is classed as cell-based. Summed up: as §1
For series [3], the system named is BxPC-3 pancreatic cancer cells. Nature of the series: MTT cytotoxicity assay in BxPC-3 cells. The note with it: read-out: IC50 BxPC-3, 72 h, mean ± sd, three independent experiments. The series is classed as cell-based. The method, boiled down: as §1
A further series relates to LRPPRC and PNPT1. Nature of the series: Immunoblot of LRPPRC and PNPT1 expression. The settings on record: MIA PaCa-2 cells, 3 × IC50, 4 h. The series is classed as cell-based. Summed up:
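Cells seeded at 3.5 × 10^5 per 6-well were treated for 1 h or 4 h (H2O2 comparator 150 μM). Lysis was in RIPA with protease/phosphatase inhibitors, then sonication and BCA. 25 μg protein was run on 10% SDS-PAGE and transferred to PVDF. Blocking: 5% milk. Primary antibodies 1:500–1:1000 overnight at 4 °C, Dylight 800 secondary 1:6000 for 1 h. Infrared imaging; band densities normalized to loading controls.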
For orientation: In western blotting, separated proteins are transferred to a membrane and probed.

A further series in a line: PK study in CD-1 mice. The series is classed as in vivo. The settings on record: for Concentration at 7 h in mouse plasma, IP: IP 10 mg/kg, 10 mg/kg; for Concentration at 7 h in mouse plasma, IP / Concentration at 7 h in mouse plasma, PO: n=2, individual values; for Survival of mice after IV injection: IV 10 mg/kg; for Concentration at 7 h in mouse plasma, PO: PO 20 mg/kg, 20 mg/kg. The method, boiled down: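 CD-1 mice dosed IP (10 mg/kg), PO (20 mg/kg) or IV (10 mg/kg). Blood drawn at 0.5, 2, 4 and 7 h using heparinized calibrated pipettes and centrifuged at 15,000 rpm for 10 min. Plasma collected, frozen at −80 °C, and assayed by LC-MS/MS.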

In the next series the target is T1, GPX4 (Homo sapiens, UniProt P36969).
T1 sequence (P36969 1-197): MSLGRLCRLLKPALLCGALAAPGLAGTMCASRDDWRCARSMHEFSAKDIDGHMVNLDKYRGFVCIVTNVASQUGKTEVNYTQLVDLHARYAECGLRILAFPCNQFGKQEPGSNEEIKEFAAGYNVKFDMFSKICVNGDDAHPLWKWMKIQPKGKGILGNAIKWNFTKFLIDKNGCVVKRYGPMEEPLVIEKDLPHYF
Description: Cellular thermal shift assay. The settings on record: pancreatic cancer cells, 100 μM, 1 h. The series is classed as cell-based. The method, boiled down:
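MIA PaCa-2 or PANC-1 cells seeded at 3 × 10^6 per 10 cm dish, attached overnight, then exposed to 100 μM test compound or DMSO for 1 h. After heating, supernatants were resolved on 10% SDS gels and immunoblotted for GPX4. Bands were quantified to derive a GPX4 melting temperature.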

In series [4] the test system is mouse colon cancer cell line CT-26. Nature of the series: CT-26 subcutaneous tumor study in Balb/c mice. The series is classed as in vivo. The settings on record: n=5, preliminary study.
Series [5] relates to MIA PaCa-2 cells. Nature of the series: Cellular ROS measurement. The series is classed as cell-based. The note with it: for Cellular ROS: MIA PaCa-2 cells, 0-4 h, 30 min. The method, boiled down: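 MIA PaCa-2 cells (RPMI 1640, 10% FBS, 37 °C, 5% CO2) seeded at 1.8 × 10^4 cells/well and attached overnight. Cells loaded with 10 μM CM-H2DCFDA in HBSS for 40 min at 37 °C, then washed twice with DPBS. Test compound added in HBSS at set concentrations. Fluorescence read at Ex 483/Em 530 nm over time. TBHP served as positive control.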

The subject of the next series is GSH/GSSG ratio. Nature of the series: GSH/GSSG-Glo assay. The note with it: MIA PaCa-2 cells, 2 h and 4 h treatment. The series is classed as cell-based. The method, boiled down:
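Luminescent GSH/GSSG-Glo kit. 15,000–20,000 cells/well attached overnight, then were treated. Medium was removed and cells were lysed in Total or Oxidized Glutathione Reagent (5 min shaking). Luciferin Generation Reagent was added for 30 min at room temperature, then Detection Reagent; luminescence was read after 15 min equilibration. Ratio from net RLU = (total glutathione − GSSG)/(GSSG/2).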

The subject of series [6] is MIA PaCa-2 cells. Description: Lipid ROS measurement. The series is classed as cell-based. The settings on record: 24 h treatment, BODIPY C11. Summed up: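 After compound exposure, MIA PaCa-2 cells received 10 μM C11-BODIPY for 30 min at 37 °C. They were washed twice with DPBS and read in HBSS on a plate reader at Ex/Em 581/591 nm (reduced dye) and 488/510 nm (oxidized dye). The Texas Red/FITC emission ratio was calculated; significance by unpaired Student's t-test.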

A further series relates to STAT3. Nature of the series: Immunoblot of STAT3 phosphorylation and pH2AX. The series is classed as cell-based. The settings on record: MIA PaCa-2 and PANC-1 cells, 4 h. Summed up: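 Cells seeded at 3.5 × 10^5/well (6-well) and treated 4 h at indicated concentrations. Lysed in RIPA with protease and phosphatase inhibitors, sonicated and centrifuged. 25 μg protein run on 10% SDS-PAGE and transferred to PVDF. Blocked in 5% milk; primary antibodies (STAT3, pSTAT3, pH2AX, GAPDH; 1:500–1:1000) overnight at 4 °C; infrared secondary 1:6000, 1 h RT. Signals normalised to loading control.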

The subject of the next series is pancreatic cancer cells. Description: Colony formation assay, drug combinations. The series is classed as cell-based. Summed up: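 Cells seeded in 96-well plates: 300/well for MIA PaCa-2, 600/well for PANC-1 and BxPC-3; attached overnight. Partner drug added 1 h before test compound, with continuous exposure. Incubation ran 7–9 days, until control wells were 80–90% confluent. Stained with 0.05% crystal violet for 30 min, washed, dried and imaged. Synergy scored with HSA and Bliss models.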

Series [7] in a line: Tissue distribution analysis in mice. The note with it: mouse, colon, intravenous, 10 mg/kg. The series is classed as in vivo. Summed up: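 Tissue homogenised with bead beating in dissociation solvent at five-fold tissue weight. 30 μL homogenate mixed with 30 μL acetonitrile and 140 μL internal standard, vortexed, and centrifuged at 3500 g for 10 min. Supernatant analysed by LC-MS against calibration curves made in spiked blank homogenate.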

Take “6-(9H-Fluoren-4-ylamino)quinazoline-5,8-dione [QD390]”: the IC50 in [1] was determined as 3.1 ± 1.5 µM; in [2], 4.7 ± 1.5 µM; in series [3], 4.5 ± 0.6 µM.

For `CC(=O)c1cc2c(o1)C(=O)c1ccccc1C2=O` [Napabucasin, reference compound], the “Protein expression of LRPPRC and PNPT1” value with LRPPRC and PNPT1 is listed as “decreased the protein expression of these two genes”.

On to `CN1CCN(c2ccc(NC3=CC(=O)c4ncncc4C3=O)cc2)CC1` [QD394, 6-(4-(4-Methylpiperazin-1-yl)phenylamino)quinazoline-5,8-dione], for which, in “PK study in CD-1 mice”, the “Concentration at 7 h in mouse plasma, IP” value is given as 5.0 ng/mL; the “Concentration at 7 h in mouse plasma, PO” value was 23.3 ng/mL and 25.8 ng/mL. Also, in “PK study in CD-1 mice” (n=3, 10 mg/kg), the “Survival of mice after IV injection” value is “two out of three mice administered with QD394 via IV injection died and 2 out of 3 mice died”. On GPX4, the “Effect on GPX4 protein stability (CETSA)” value is reported as “destabilized GPX4 protein”. Also, the “Tumor shrinkage, QD394 IP group” value in series [4] (CT-26, IP 20 mg/kg) is “Three out of five mice displayed tumor shrinkage”. For the same compound, the “Cellular ROS” value with MIA PaCa-2 cells [5] is recorded as “time-dependent cellular ROS accumulation”. Moreover, the “Intracellular ROS level among analogs” value in the series with MIA PaCa-2 cells [5] (after 1 h compound treatment) is “highest level of intracellular ROS”. The GSH/GSSG ratio result in the series on GSH/GSSG ratio is recorded as “significantly decreased the GSH/GSSG ratio”. Further, the “Lipid ROS (lipid peroxidation)” value in the series on MIA PaCa-2 cells [6] is on record as “significantly increased lipid ROS in a dose-dependent manner”. Besides, in the series with STAT3, the “Phosphorylation of H2AX (DNA damage biomarker)” value is “increased the phosphorylation of H2AX” and the “Phosphorylation of STAT3” value was “inhibited the phosphorylation of STAT3”. For the same compound, in the series with LRPPRC and PNPT1, the “Protein expression of LRPPRC and PNPT1” value is “significantly decreased their expression at 4 h”. Moreover, in the series with pancreatic cancer cells (MIA PaCa-2 and PANC-1 cells), the Combination with napabucasin entry is reported as “synergism”. Also, in the series on pancreatic cancer cells (pancreatic cancer cells), the “Combination with As2O3” value is reported as “sensitizes cells to As2O3” and the Combination with olaparib entry is “synergistic effects”.

On to `CC1=C(Nc2ccc(N3CCN(C)CC3)cc2)C(=O)c2cncnc2C1=O` [QD394-Me, 7-Methyl-6-((4-(4-methylpiperazin-1-yl)phenyl)amino)quinazoline-5,8-dione], for which, in “PK study in CD-1 mice”, the “Concentration at 7 h in mouse plasma, IP” value is 6.7 ng/mL and 1.1 ng/mL; the “Concentration at 7 h in mouse plasma, PO” value was 4.2 ng/mL. In “PK study in CD-1 mice” (n=3), the “Survival of mice after IV injection” value was “all three mice that received IV injections of QD394-Me survived”. Also, on GPX4, the “Effect on GPX4 protein stability (CETSA)” value was “destabilized GPX4 protein”. Moreover, the concentration at 1 h in [7] is about 300 ng/g. For the same compound, in [4] (CT-26, IV 10 mg/kg), the “Tumor shrinkage, QD394-Me IV group” value is given as “Three out of five mice displayed tumor shrinkage”. Further, in the series on MIA PaCa-2 cells [5], the “Cellular ROS” value is “significantly increased cellular ROS”. The “Lipid ROS (lipid peroxidation)” value in the series on MIA PaCa-2 cells [6] is reported as “increased lipid ROS significantly in a dose-dependent manner”. For the same compound, in the series with LRPPRC and PNPT1, the “Protein expression of LRPPRC and PNPT1” value is “significantly decreased protein expression of LRPPRC and PNPT1”.

One may read the IC50 as the midpoint of a concentration-inhibition curve.

The values are drawn from PMC8082945 (Journal of medicinal chemistry, 2020).
